In ChEMBL document CHEMBL4627272, “Design, synthesis, and biological activity evaluation of a series of pleuromutilin derivatives with novel C14 side chains” (2020):
≈ marks a conversion by molar mass, not a printed value.

Tests used:
Assay type in all cases: functional
Staphylococcus aureus [1] = experiment: Antibacterial activity against methicillin-sensitive Staphylococcus aureus ATCC 29213 assessed as reduction in bacterial growth incubated for 18 hrs by agar dilution method; settings: ATCC 29213, 18 h
Summary of the method: (§1)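 CLSI agar dilution MIC. Stocks at 1920 μg/ml in 0.2% DMSO, twofold diluted and mixed into agar plates to final 0.03–128 µg/mL. Inoculum set to 0.5 turbidity, diluted 10-fold and applied by multipoint inoculator within 30 min, about 10^4 CFU per spot. Plates incubated 35 ± 2°C for 18 h. MIC is the lowest concentration with no visible growth.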

Staphylococcus aureus [2] = experiment: Antibacterial activity against methicillin-resistant Staphylococcus aureus ATCC 33591 assessed as reduction in bacterial growth incubated for 18 hrs by agar dilution method; settings: ATCC 33591, 18 h; summary of the method: as §1
[3] = test system: Staphylococcus epidermidis; experiment: Antibacterial activity against methicillin-resistant Staphylococcus epidermidis 16-5 assessed as reduction in bacterial growth incubated for 18 hrs by agar dilution method; settings: 16-5, 18 h; summary of the method: as §1
[4] = test system: Staphylococcus epidermidis; experiment: Antibacterial activity against methicillin-sensitive Staphylococcus epidermidis ATCC 12228 assessed as reduction in bacterial growth incubated for 18 hrs by agar dilution method; settings: ATCC 12228, 18 h; summary of the method: as §1

SMILES | MIC (Staphylococcus aureus [1]) | MIC (Staphylococcus aureus [2]) | MIC [3] | MIC [4]
C=C[C@]1(C)C[C@@H](OC(=O)CS[C@@H]2CC[C@H](C(=O)OCC)C[C@H]2NS(=O)(=O)c2ccc(Br)cc2)[C@]2(C)[C@H](C)CC[C@]3(CCC(=O)[C@H]32)[C@@H](C)[C@@H]1O | 1 µg/mL (≈ 1.28 µM) | 1 µg/mL (≈ 1.28 µM) | 1 µg/mL (≈ 1.28 µM) | 1 µg/mL (≈ 1.28 µM)
C=C[C@]1(C)C[C@@H](OC(=O)CS[C@@H]2CC[C@H](C(=O)O)C[C@H]2N)[C@]2(C)[C@H](C)CC[C@]3(CCC(=O)[C@H]32)[C@@H](C)[C@@H]1O | 32 µg/mL (≈ 59.7 µM) | 32 µg/mL (≈ 59.7 µM) | 4 µg/mL (≈ 7.47 µM) | 2 µg/mL (≈ 3.73 µM)
C=C[C@]1(C)C[C@@H](OC(=O)CS[C@@H]2CC[C@H](C(=O)OCC)C[C@H]2NS(=O)(=O)c2ccc(NC(C)=O)cc2)[C@]2(C)[C@H](C)CC[C@]3(CCC(=O)[C@H]32)[C@@H](C)[C@@H]1O | 0.5 µg/mL (≈ 0.657 µM) | 0.5 µg/mL (≈ 0.657 µM) | 0.5 µg/mL (≈ 0.657 µM) | 0.5 µg/mL (≈ 0.657 µM)
C=C[C@]1(C)C[C@@H](OC(=O)CS[C@@H]2CC[C@H](C(=O)OCC)C[C@H]2NS(=O)(=O)c2ccc(C(C)=O)cc2)[C@]2(C)[C@H](C)CC[C@]3(CCC(=O)[C@H]32)[C@@H](C)[C@@H]1O | 0.25 µg/mL (≈ 0.335 µM) | 0.25 µg/mL (≈ 0.335 µM) | 0.25 µg/mL (≈ 0.335 µM) | 0.25 µg/mL (≈ 0.335 µM)
C=C[C@]1(C)C[C@@H](OC(=O)CS[C@@H]2CC[C@H](C(=O)OCC)C[C@H]2NS(=O)(=O)c2ccc(F)cc2)[C@]2(C)[C@H](C)CC[C@]3(CCC(=O)[C@H]32)[C@@H](C)[C@@H]1O | 1 µg/mL (≈ 1.39 µM) | 1 µg/mL (≈ 1.39 µM) | 1 µg/mL (≈ 1.39 µM) | 0.5 µg/mL (≈ 0.693 µM)
C=C[C@]1(C)C[C@@H](OC(=O)CS[C@@H]2CC[C@H](C(=O)OCC)C[C@H]2N)[C@]2(C)[C@H](C)CC[C@]3(CCC(=O)[C@H]32)[C@@H](C)[C@@H]1O | 1 µg/mL (≈ 1.77 µM) | 1 µg/mL (≈ 1.77 µM) | 0.25 µg/mL (≈ 0.443 µM) | 0.25 µg/mL (≈ 0.443 µM)
C=C[C@]1(C)C[C@@H](OC(=O)CS[C@@H]2CC[C@H](C(=O)OCC)C[C@H]2NS(=O)(=O)c2ccc(Cl)cc2)[C@]2(C)[C@H](C)CC[C@]3(CCC(=O)[C@H]32)[C@@H](C)[C@@H]1O | 1 µg/mL (≈ 1.35 µM) | 0.5 µg/mL (≈ 0.677 µM) | 0.5 µg/mL (≈ 0.677 µM) | 0.5 µg/mL (≈ 0.677 µM)
C=C[C@]1(C)C[C@@H](OC(=O)CS[C@@H]2CC[C@H](C(=O)OCC)C[C@H]2NS(=O)(=O)c2ccc(OC)cc2)[C@]2(C)[C@H](C)CC[C@]3(CCC(=O)[C@H]32)[C@@H](C)[C@@H]1O | 0.5 µg/mL (≈ 0.681 µM) | 0.25 µg/mL (≈ 0.341 µM) | 0.5 µg/mL (≈ 0.681 µM) | 0.25 µg/mL (≈ 0.341 µM)
C=C[C@]1(C)C[C@@H](OC(=O)CS[C@@H]2CC[C@H](C(=O)OCC)C[C@H]2NS(=O)(=O)c2ccc(C)cc2)[C@]2(C)[C@H](C)CC[C@]3(CCC(=O)[C@H]32)[C@@H](C)[C@@H]1O | 1 µg/mL (≈ 1.39 µM) | 1 µg/mL (≈ 1.39 µM) | 0.5 µg/mL (≈ 0.696 µM) | 0.25 µg/mL (≈ 0.348 µM)
C=C[C@]1(C)C[C@@H](OC(=O)CS[C@@H]2CC[C@H](C(=O)OCC)C[C@H]2NS(=O)(=O)c2ccccc2)[C@]2(C)[C@H](C)CC[C@]3(CCC(=O)[C@H]32)[C@@H](C)[C@@H]1O | 1 µg/mL (≈ 1.42 µM) | 0.5 µg/mL (≈ 0.71 µM) | 1 µg/mL (≈ 1.42 µM) | 0.5 µg/mL (≈ 0.71 µM)
C=C[C@]1(C)C[C@@H](OC(=O)CS[C@@H]2CC[C@H](C(=O)OCC)C[C@H]2NS(=O)(=O)c2ccc([N+](=O)[O-])cc2)[C@]2(C)[C@H](C)CC[C@]3(CCC(=O)[C@H]32)[C@@H](C)[C@@H]1O | 1 µg/mL (≈ 1.34 µM) | 1 µg/mL (≈ 1.34 µM) | 0.5 µg/mL (≈ 0.668 µM) | 0.5 µg/mL (≈ 0.668 µM)
C=C[C@]1(C)C[C@@H](OC(=O)CS[C@@H]2CC[C@H](C(=O)OCC)C[C@H]2NS(=O)(=O)c2ccc(C#N)cc2)[C@]2(C)[C@H](C)CC[C@]3(CCC(=O)[C@H]32)[C@@H](C)[C@@H]1O | 1 µg/mL (≈ 1.37 µM) | 1 µg/mL (≈ 1.37 µM) | 0.5 µg/mL (≈ 0.686 µM) | 0.25 µg/mL (≈ 0.343 µM)
C=C[C@]1(C)C[C@@H](OC(=O)CS[C@@H]2CC[C@@H](N)C[C@H]2O)[C@]2(C)[C@H](C)CC[C@]3(CCC(=O)[C@H]32)[C@@H](C)[C@@H]1O [LEFAMULIN] | 0.25 µg/mL (≈ 0.492 µM) | 0.5 µg/mL (≈ 0.985 µM) | 0.25 µg/mL (≈ 0.492 µM) | ≤ 0.03 µg/mL
